Bioassay records as filed in PubChem BioAssay.
In the library only some 1.8% were active in any assay of this set; here they are far more common.
M4 PAM – human M4 muscarinic receptor positive allosteric modulators, primary screen, CHO-K1 cells, Fluo-8 calcium fluorescence | Muscarinic acetylcholine receptor M4 (Homo sapiens), P08173 | CHO-K1 hM4/Gqi5, ACh EC20; 0% = ACh EC20, 100% = maximal ACh | activation, % at 3 µM | actives 0.4% (n = 360,000);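 active = activation above its plate's cutoff, the mean activation of sample wells plus 3 SD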
CHRM4 antagonist – human M4 muscarinic receptor antagonists, primary screen, CHO cells, Fluo-8 calcium fluorescence | Muscarinic acetylcholine receptor M4 (Homo sapiens), P08173 | CHO-hM4 cells, ACh EC80 | inhibition, % at 3 µM | actives 0.73% (n = 360,000);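 active = inhibition above its plate's cutoff, the mean inhibition of sample wells plus 3 SD, cut at about 27% in these data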
M5 ag – human M5 muscarinic receptor agonists, primary screen, CHO-K1 cells, Fluo-8 calcium fluorescence. Muscarinic acetylcholine receptor M5 (Homo sapiens), P08912. CHO-K1 hM5 cells; 0% DMSO wells, 100% maximal acetylcholine response. activation, % at 3 µM. actives 0.19% (n = 360,000). AID 624037, 2012;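 active = activation above the run's mean over test compounds plus 3 SD, cut at about 23% in these data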;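 note: signal is peak over basal fluorescence ratio across the kinetic read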
Target sequence (P08912 whole entry, looked up): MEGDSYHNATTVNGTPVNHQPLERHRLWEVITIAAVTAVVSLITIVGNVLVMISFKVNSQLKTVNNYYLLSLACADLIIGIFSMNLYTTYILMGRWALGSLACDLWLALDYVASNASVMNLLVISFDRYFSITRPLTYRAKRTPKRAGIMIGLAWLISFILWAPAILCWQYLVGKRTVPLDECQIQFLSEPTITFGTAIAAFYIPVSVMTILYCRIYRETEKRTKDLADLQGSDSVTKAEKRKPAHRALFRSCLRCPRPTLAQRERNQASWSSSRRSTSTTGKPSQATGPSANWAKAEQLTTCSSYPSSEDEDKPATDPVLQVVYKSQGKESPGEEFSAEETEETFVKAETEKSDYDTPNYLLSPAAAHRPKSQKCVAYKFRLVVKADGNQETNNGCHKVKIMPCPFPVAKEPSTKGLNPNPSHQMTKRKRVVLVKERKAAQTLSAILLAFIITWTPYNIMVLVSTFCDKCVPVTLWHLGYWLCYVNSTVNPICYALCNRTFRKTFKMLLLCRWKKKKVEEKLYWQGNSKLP
M5 PAM – human M5 muscarinic receptor positive allosteric modulators, primary screen, CHO-K1 cells, Fluo-8 calcium fluorescence; CHO-K1 hM5, ACh EC20 PAM; 0% = ACh EC20, 100% = ACh EC100; actives 0.3% (n = 360,000); activation, % at 3 µM;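 active = activation above the run cutoff, the mean activation of all test compounds plus 3 SD, cut at about 18% in these data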
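Test system: CHO-K1 hM5 cells / Doses: single-point, 3 µM nominal / Times: Post-acetylcholine fluorescence recording 140 s / Technique: Fluo-8 calcium fluorescence / Measure: Max/basal fluorescence ratio as % of EC20–EC100 ACh window / Benchmarks: low control EC20 acetylcholine (0%), high control EC100 acetylcholine (100%) / Replicates: one well per compound, no replicates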
M4 ag – human M4 muscarinic receptor agonists, primary screen, CHO-K1 cells, Fluo-8 calcium fluorescence | activation, % at 3 µM | Muscarinic acetylcholine receptor M4 (Homo sapiens), P08173 | CHO-K1 hM4/Gqi5; vehicle 0%, full acetylcholine response 100% | actives 0.14% (n = 360,000);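 active = activation above the run mean over all test wells plus 3 SD, cut at about 32% in these data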;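 note: peak over basal fluorescence ratio per well then scaled between controls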
CHRM5 antagonist – human M5 muscarinic receptor antagonists, primary screen, CHO cells, Fluo-8 calcium fluorescence; actives 0.59% (n = 360,000); CHO-hM5 cells, ACh EC80; inhibition, % at 3 µM;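 active = inhibition above a per-plate cutoff, the mean of that plate's test compounds plus 3 SD, cut at about 27% in these data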
Hits are given with their value; i = inactive.

SMILES	M4 PAM	CHRM4 antagonist	M5 ag	M5 PAM	M4 ag	CHRM5 antagonist
COCCCNC(=O)c1cccc2c(-c3ccnn3C)coc12	i	i	i	i	i	i
COc1ncnc2c1cnn2-c1ccccc1	27	i	i	i	i	i
O=C(NCCc1c[nH]c2ccccc12)c1ccc([N+](=O)[O-])o1	i	i	i	i	i	i
CN1CCC(OC(c2ccccc2)c2ccccc2)CC1	i	80.3	i	i	i	96.4
COc1ccc(C2=CC(=O)C[C@H](c3ccc(Cl)cc3)C2)cc1	i	i	i	i	i	i
COC(=O)C1CCN(c2cc(=O)n(Cc3ccc(F)cc3)c(=O)[nH]2)CC1	i	i	i	i	i	i
COC(=O)c1c(NC(=O)C2=COCCO2)sc(C)c1C	25	i	i	i	i	i
COc1ccc(C[C@@H]2CN3C(=NC[C@@H]3Cc3ccc(O)cc3)N2C[C@H](C)NC(=O)CCC2CCCCC2)cc1	i	28	i	i	i	i
CNC(=S)Nn1cnc2ccccc21	i	i	i	22	i	i
CC(C)(C#CC(O)(c1ccccc1)c1ccccc1)N1CCCCC1	i	47.0	i	i	i	41.8
Cc1[nH]c2ccccc2c1C(=O)COC(=O)c1nccnc1N	i	i	i	i	i	i
CC1CCN(CCOc2ccc(C(=O)c3ccccc3)cc2)CC1	i	42.8	i	i	i	i
COc1cc(NC(=O)C2(C)CCN2C(=O)C(C)C)cc(OC)c1OC (stereo unspecified)	i	i	i	i	i	i
COc1cc(C(=O)NCc2nnc(SCC(=O)N3CCCc4ccccc43)o2)cc(OC)c1OC	i	i	i	i	i	i
COc1ccc(NC2=CC(=O)CC(c3ccc(C)cc3)C2)c(OC)c1 (stereo unspecified)	23.4	i	i	i	i	i
O=C(Nc1ccnn1C1CCN(C(=O)Cc2ccccc2F)CC1)C1CC1	i	i	i	i	i	i
CCN1C(=O)/C(=C/c2ccc(N3CCCC3)cc2)NC1=S	i	36.8	96.5	i	58.4	58.9
Cc1cc(C(F)(F)F)c2c(N)c(C(=O)NC3CC3)sc2n1	i	i	i	i	i	i
CC[C@@H](C(=O)[C@@H](C)[C@@H](O)[C@H](C)CCc1ccc(C)c(O)c1C(=O)O)[C@H]1O[C@](CC)([C@H]2CC[C@](O)(CC)[C@H](C)O2)C[C@@H]1C	i	i	27	i	72	i
CC1(C)C(=O)OC(c2ccccc2)C(C)(C)C1=O (stereo unspecified)	i	i	i	i	i	31.5
NC(=S)NNC(=O)C12CC3CC(CC(C3)C1)C2	i	i	i	i	42	i
COc1ccc(NC(=O)CCNC(=O)c2ccccc2Cl)cc1S(=O)(=O)N1CCCCC1	i	i	i	i	i	i
O=C1N2CCCc3cccc(c32)C12Nc1ccccc1S2 (stereo unspecified)	i	i	i	i	i	i
Nc1nc(-c2ccc3c(c2)CCCC3)c(CC(=O)O)s1	i	29	i	i	i	i
CCCc1nc2n[nH]c(N)c2c2c1CCCC2	26.4	i	i	i	i	i
Cc1ccc(S(=O)(=O)N2[C@@H](CCO)OC[C@H]2C(C)C)cc1	i	i	i	i	i	i
CCCn1cnnc1CNC(=O)[C@H]1O[C@@H](n2ccc(N)nc2=O)[C@H](O)[C@@H]1O	i	i	i	i	i	i
CC1(C(=O)NS(=O)(=O)c2cccc(Cl)c2)CCN1C(=O)Cc1ccc(-c2ccccc2)cc1 (stereo unspecified)	i	i	i	i	i	i
